# Results reported in paper PMC7733813 (Proceedings of the National Academy of Sciences of the …, 2020).
# Where a SMILES comes first, the peptide text is derived from it. Bridges are numbered along the chain shown (N, C = ends). Roman numbers before positions name the chains, in order. [ ]: non-standard residue; d: D form. PEG3 = NCCOCCOCCOCCC(=O)O; Dap = NC[C@H](N)C(=O)O
# Experiments:
# mouse PlxnB1 = biological target: T1, mouse PlxnB1 (Mus musculus, UniProt Q8CJH3); experiment: Surface plasmon resonance; type: binding
# T1 sequence (Q8CJH3 20-479 limits assumed): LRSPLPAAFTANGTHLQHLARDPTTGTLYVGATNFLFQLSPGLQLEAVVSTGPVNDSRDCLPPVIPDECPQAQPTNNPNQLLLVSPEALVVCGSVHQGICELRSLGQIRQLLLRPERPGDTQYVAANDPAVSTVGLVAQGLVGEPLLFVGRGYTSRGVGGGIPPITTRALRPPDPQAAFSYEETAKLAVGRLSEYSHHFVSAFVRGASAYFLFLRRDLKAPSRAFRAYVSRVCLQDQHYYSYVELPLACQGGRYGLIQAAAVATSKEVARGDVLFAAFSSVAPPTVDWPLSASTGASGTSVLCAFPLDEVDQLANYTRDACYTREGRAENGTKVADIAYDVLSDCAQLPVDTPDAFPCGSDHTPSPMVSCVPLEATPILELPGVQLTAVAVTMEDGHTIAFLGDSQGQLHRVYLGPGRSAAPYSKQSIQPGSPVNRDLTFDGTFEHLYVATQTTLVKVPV
# [1] = test system: mouse primary osteoblasts (calvarial cells); experiment: Bone nodule formation in primary calvarial cells, alizarin red S staining; type: cell-based; details: 10 µg/mL mouse Sema4D-Fc; peptide 0.05, 0.5, 5 µM; 21 d
# ovariectomized mice = type: in vivo, mouse; details: OVX mice, 5 µmol/kg i.v. once weekly, 4 wk, vs vehicle
# How it was run: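 C57BL/6J ovariectomized mice, kept specific-pathogen-free, were given test compound i.v. once weekly for 4 wk. Sham-operated and vehicle groups served as controls. Bones were fixed in 70% ethanol and scanned by µCT, and 3D structural indices were computed. Undecalcified tibiae were embedded in glycol methacrylate and cut into 5 µm sections. Sections were stained with toluidine blue for osteoblast parameters and TRAP for osteoclast parameters. Data are mean ± SEM.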
# [2] = test system: Col1a1, Alpl, Bglap expression in mouse primary osteoblasts; experiment: qPCR of genes implicated in osteoblastic bone formation in primary osteoblasts; type: cell-based; details: with or without Sema4D-Fc, vs vehicle control
structure (smiles),measurement,setting,value
"CC[C@H](C)[C@@H]1NC(=O)[C@H](Cc2ccc(O)cc2)NC(=O)[C@@H]2CCCN2C(=O)[C@H](CCCNC(=N)N)NC(=O)[C@@H](Cc2c[nH]c3ccccc23)NC(=O)CSC[C@@H](C(=O)NCC(=O)NCCOCCOCCOCCC(=O)NC[C@H](NC(=O)CCOCCOCCOCCNC(=O)CNC(=O)[C@@H]2CSCC(=O)N[C@H](Cc3c[nH]c4ccccc34)C(=O)N[C@@H](CCCNC(=N)N)C(=O)N3CCC[C@H]3C(=O)N[C@@H](Cc3ccc(O)cc3)C(=O)N[C@@H]([C@@H](C)CC)C(=O)N[C@@H](CCC(=O)O)C(=O)N[C@@H](CCCNC(=N)N)C(=O)N[C@@H](Cc3c[nH]c4ccccc34)C(=O)N[C@@H]([C@@H](C)O)C(=O)NCC(=O)N[C@@H](CCCNC(=N)N)C(=O)N[C@@H](CC(C)C)C(=O)N[C@@H]([C@@H](C)CC)C(=O)N[C@@H](C(C)C)C(=O)N2)C(N)=O)NC(=O)[C@H](C(C)C)NC(=O)[C@H]([C@@H](C)CC)NC(=O)[C@H](CC(C)C)NC(=O)[C@H](CCCNC(=N)N)NC(=O)CNC(=O)[C@H]([C@@H](C)O)NC(=O)[C@H](Cc2c[nH]c3ccccc23)NC(=O)[C@H](CCCNC(=N)N)NC(=O)[C@H](CCC(=O)O)NC1=O [PB1d6A9] (I: {CH2CO}-[dW]RPYIERWTGRLIVCG[PEG3][Dap]-NH2 / II: {CH2CO}-[dW]RPYIERWTGRLIVCG[PEG3]; amide I:18-II:C; thioether I:N-I:15, II:N-II:15)",Kd,mouse PlxnB1,200 pM
same,"decrease in dissociation rate of dimer over monomer, mouse PlxnB1",mouse PlxnB1; PB1d6A9 vs PB1m6A9,10 fold
same,"improvement in KD of dimer over monomer, mouse PlxnB1",mouse PlxnB1; PB1d6A9 vs PB1m6A9,~220 fold
same,"increase in association rate of dimer over monomer, mouse PlxnB1",mouse PlxnB1; PB1d6A9 vs PB1m6A9,22 fold
same,bone nodule formation (alizarin red S),[1],dose-dependent increases in bone formation
same,"bone loss, µCT of femurs",ovariectomized mice,clear suppression of bone loss
same,"expression of Col1a1, Alpl and Bglap",[2],enhanced
